Assay results: ChEMBL document CHEMBL5058577, “EUbOPEN Chemogenomics Library 2 (Multiplex)” (2022)

Test system: Fibroblast
Experiment: Multiplex assay against human fibroblast
Type: toxicity, cell-based
In short: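 At seeding, live cells were stained with Hoechst33342, BioTracker Green Microtubule Cytoskeleton Dye, MitoTracker Red and Annexin V Alexa Fluor 680. After compound addition they were imaged on a CQ1 microscope at 37°C and 5% CO2, and CellPathfinder machine-learning gating sorted them into Hoechst high-intensity objects or normal cells, with normal cells further split into healthy, pyknosed or fragmented nuclei and pyknosed cells into mitotic or apoptotic. Tubulin, mitochondrial-mass and membrane-permeability phenotypes are given as per cents of cells with healthy nuclei.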

[1] = 12 h, 1 µM, compound concentration 1 uM, replicate 1
[2] = 12 h, 1 µM, compound concentration 1 uM, replicate 2
[3] = 12 h, 10 µM, compound concentration 10 uM, replicate 1
[4] = 12 h, 10 µM, compound concentration 10 uM, replicate 2
[5] = 24 h, 1 µM, compound concentration 1 uM, replicate 1
[6] = 24 h, 1 µM, compound concentration 1 uM, replicate 2
[7] = 24 h, 10 µM, compound concentration 10 uM, replicate 1
[8] = 24 h, 10 µM, compound concentration 10 uM, replicate 2
[9] = 48 h, 1 µM, compound concentration 1 uM, replicate 1
[10] = 48 h, 1 µM, compound concentration 1 uM, replicate 2
[11] = 48 h, 10 µM, compound concentration 10 uM, replicate 1
[12] = 48 h, 10 µM, compound concentration 10 uM, replicate 2

Cc1sc2c(c1C)C(c1ccc(Cl)cc1)=N[C@@H](CC(=O)NCCCCCCCCNC(=O)COc1cccc3c1C(=O)N(C1CCC(=O)NC1=O)C3=O)c1nnc(C)n1-2 (some centres not stated)
Population Apoptotic (%) [1]: 57% | Population Fragmented Nuclei (%) [1]: 10% | Population Healthy Nuclei (%) [1]: 72% | Population Hoechst High Intensity Objects (%) [1]: 3% | Population Membrane Permeable-Phenotype (%) [1]: 1% | Population Mitochondria Different-Phenotype (%) [1]: 4% | Population Mitotic Cells (%) [1]: 42% | Population Normal (%) [1]: 96% | Population Pyknosed Nuclei (%) [1]: 16% | Population Tubulin-Different-Phenotype (%) [1]: 25% | Total Cell Count [1]: 118 | Population Apoptotic (%) [2]: 42% | Population Fragmented Nuclei (%) [2]: 34% | Population Healthy Nuclei (%) [2]: 34% | Population Hoechst High Intensity Objects (%) [2]: 6% | Population Membrane Permeable-Phenotype (%) [2]: 23% | Population Mitochondria Different-Phenotype (%) [2]: 23% | Population Mitotic Cells (%) [2]: 57% | Population Normal (%) [2]: 93% | Population Pyknosed Nuclei (%) [2]: 31% | Population Tubulin-Different-Phenotype (%) [2]: 66% | Total Cell Count [2]: 94 | Population Apoptotic (%) [3]: 54% | Population Fragmented Nuclei (%) [3]: 13% | Population Healthy Nuclei (%) [3]: 56% | Population Hoechst High Intensity Objects (%) [3]: 11% | Population Membrane Permeable-Phenotype (%) [3]: 1% | Population Mitochondria Different-Phenotype (%) [3]: 19% | Population Mitotic Cells (%) [3]: 45% | Population Normal (%) [3]: 88% | Population Pyknosed Nuclei (%) [3]: 30% | Population Tubulin-Different-Phenotype (%) [3]: 50% | Total Cell Count [3]: 171 | Population Apoptotic (%) [4]: 44% | Population Fragmented Nuclei (%) [4]: 27% | Population Healthy Nuclei (%) [4]: 27% | Population Hoechst High Intensity Objects (%) [4]: 17% | Population Membrane Permeable-Phenotype (%) [4]: 7% | Population Mitochondria Different-Phenotype (%) [4]: 26% | Population Mitotic Cells (%) [4]: 55% | Population Normal (%) [4]: 82% | Population Pyknosed Nuclei (%) [4]: 45% | Population Tubulin-Different-Phenotype (%) [4]: 69% | Total Cell Count [4]: 115 | Population Apoptotic (%) [5]: 56% | Population Fragmented Nuclei (%) [5]: 20% | Population Healthy Nuclei (%) [5]: 53% | Population Hoechst High Intensity Objects (%) [5]: 10% | Population Membrane Permeable-Phenotype (%) [5]: 3% | Population Mitochondria Different-Phenotype (%) [5]: 3% | Population Mitotic Cells (%) [5]: 44% | Population Normal (%) [5]: 89% | Population Pyknosed Nuclei (%) [5]: 26% | Population Tubulin-Different-Phenotype (%) [5]: 25% | Total Cell Count [5]: 107 | Population Apoptotic (%) [6]: 65% | Population Fragmented Nuclei (%) [6]: 41% | Population Healthy Nuclei (%) [6]: 32% | Population Hoechst High Intensity Objects (%) [6]: 3% | Population Membrane Permeable-Phenotype (%) [6]: 16% | Population Mitochondria Different-Phenotype (%) [6]: 20% | Population Mitotic Cells (%) [6]: 35% | Population Normal (%) [6]: 96% | Population Pyknosed Nuclei (%) [6]: 25% | Population Tubulin-Different-Phenotype (%) [6]: 72% | Total Cell Count [6]: 80 | Population Apoptotic (%) [7]: 67% | Population Fragmented Nuclei (%) [7]: 20% | Population Healthy Nuclei (%) [7]: 38% | Population Hoechst High Intensity Objects (%) [7]: 13% | Population Membrane Permeable-Phenotype (%) [7]: 3% | Population Mitochondria Different-Phenotype (%) [7]: 9% | Population Mitotic Cells (%) [7]: 32% | Population Normal (%) [7]: 86% | Population Pyknosed Nuclei (%) [7]: 41% | Population Tubulin-Different-Phenotype (%) [7]: 47% | Total Cell Count [7]: 154 | Population Apoptotic (%) [8]: 44% | Population Fragmented Nuclei (%) [8]: 25% | Population Healthy Nuclei (%) [8]: 32% | Population Hoechst High Intensity Objects (%) [8]: 12% | Population Membrane Permeable-Phenotype (%) [8]: 17% | Population Mitochondria Different-Phenotype (%) [8]: 20% | Population Mitotic Cells (%) [8]: 55% | Population Normal (%) [8]: 87% | Population Pyknosed Nuclei (%) [8]: 42% | Population Tubulin-Different-Phenotype (%) [8]: 68% | Total Cell Count [8]: 103 | Population Apoptotic (%) [9]: 88% | Population Fragmented Nuclei (%) [9]: 41% | Population Healthy Nuclei (%) [9]: 24% | Population Hoechst High Intensity Objects (%) [9]: 27% | Population Membrane Permeable-Phenotype (%) [9]: 0% | Population Mitochondria Different-Phenotype (%) [9]: 0% | Population Mitotic Cells (%) [9]: 12% | Population Normal (%) [9]: 72% | Population Pyknosed Nuclei (%) [9]: 33% | Population Tubulin-Different-Phenotype (%) [9]: 33% | Total Cell Count [9]: 102 | Population Apoptotic (%) [10]: 93% | Population Fragmented Nuclei (%) [10]: 42% | Population Healthy Nuclei (%) [10]: 37% | Population Hoechst High Intensity Objects (%) [10]: 8% | Population Membrane Permeable-Phenotype (%) [10]: 27% | Population Mitochondria Different-Phenotype (%) [10]: 20% | Population Mitotic Cells (%) [10]: 6% | Population Normal (%) [10]: 91% | Population Pyknosed Nuclei (%) [10]: 20% | Population Tubulin-Different-Phenotype (%) [10]: 82% | Total Cell Count [10]: 85 | Population Apoptotic (%) [11]: 86% | Population Fragmented Nuclei (%) [11]: 40% | Population Healthy Nuclei (%) [11]: 20% | Population Hoechst High Intensity Objects (%) [11]: 38% | Population Membrane Permeable-Phenotype (%) [11]: 5% | Population Mitochondria Different-Phenotype (%) [11]: 10% | Population Mitotic Cells (%) [11]: 13% | Population Normal (%) [11]: 61% | Population Pyknosed Nuclei (%) [11]: 38% | Population Tubulin-Different-Phenotype (%) [11]: 55% | Total Cell Count [11]: 156 | Population Apoptotic (%) [12]: 57% | Population Fragmented Nuclei (%) [12]: 38% | Population Healthy Nuclei (%) [12]: 38% | Population Hoechst High Intensity Objects (%) [12]: 15% | Population Membrane Permeable-Phenotype (%) [12]: 14% | Population Mitochondria Different-Phenotype (%) [12]: 14% | Population Mitotic Cells (%) [12]: 42% | Population Normal (%) [12]: 84% | Population Pyknosed Nuclei (%) [12]: 23% | Population Tubulin-Different-Phenotype (%) [12]: 80% | Total Cell Count [12]: 108
